Published values collected from several papers.
Lines come from different studies, so protocols differ.
Organism: Bacillus subtilis
Effect on: microbial growth

`CCCCCCCCCC(=O)N[C@@H](Cc1c[nH]c2ccccc12)C(=O)N[C@H](CC(N)=O)C(=O)N[C@@H](CC(=O)O)C(=O)N[C@@H]1C(=O)NCC(=O)N[C@@H](CCCN)C(=O)N[C@@H](CC(=O)O)C(=O)N[C@H](C)C(=O)N[C@@H](CC(=O)O)C(=O)NCC(=O)N[C@H](CO)C(=O)N[C@@H]([C@H](C)CC(=O)O)C(=O)N[C@@H](CC(=O)c2ccccc2N)C(=O)O[C@@H]1C` gave an MIC of 0.25 µg/mL (broth dilution; 168).
`CCCCCCCC(=O)CP(=O)(O)O` has an MIC of greater than 200 µg/mL (ATCC23857).
The MIC of `CC1C(=NOCc2cn(-c3ccccc3)nn2)CC(c2ccccc2)OC1c1ccccc1` (stereo not shown) is reported as 50 µg/mL (broth dilution; MTCC121; 24 h).
With `CCCCCCCCCCCCCCCC(=O)NP(=O)(O)O` the MIC was greater than 200 µg/mL (ATCC23857).
The MIC of `Oc1cc(Cl)ccc1Oc1ccc(Cl)cc1Cl` is reported as 1.8 µg/mL.
The MIC of `CCC1C(=NOCc2cn(-c3ccccc3)nn2)CC(c2ccccc2)OC1c1ccccc1` (stereo not shown) is reported as 25 µg/mL (broth dilution; MTCC121; 24 h).
For `CCCCCCCCCCCC(=O)C(F)(F)P(=O)(O)O`, the MIC was greater than 200 µg/mL (ATCC23857).
`Cc1c(NN=C(C#N)C2=NC(=O)CS2)c(=O)n(-c2ccccc2)n1C` has an MIC of 0.98 µg/mL (broth dilution).
With `CCCCCCCCCCCC(=O)OC[C@H]1O[C@@H](n2cc(C)c(=O)[nH]c2=O)C[C@@H]1OC(=O)c1ccc(C(C)(C)C)cc1` the MIC was 1 µg/mL (broth dilution).
`CO[C@@H]1[C@@H](OC(N)=O)[C@@H](O)[C@H](Oc2ccc3c(O)c(NC(=O)c4ccc(O)c(CC=C(C)C)c4)c(=O)oc3c2C)OC1(C)C` gave an MIC of less than 6.25 µM (broth dilution; ATCC6633).
